Activity calls are given as the source filed them. The rule behind the calls is not given here.
Experiments:
Mus musculus [1] = experiment: Toxicity in C57BL/6 mouse assessed as interphase microtubule de-stabilizing activity by measuring influx of rhodamine in to heart at 1 mg/kg, iv co-administered with rhodamine B by fluorimetry; type: organism-based; set-up: dose 1 mg/kg, route intravenous; details: in vivo
Method in brief: (§1)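 Intact mice, 6–8 wk, 3 per group; compound dissolved in DMSO at 20 mM, 4 µl diluted into 200 µl saline (1 mg/kg), mixed with 50 µl rhodamine B, single i.v. injection; controls DMSO plus rhodamine B. Killed 4 h later; organs cut, extracted in 0.3N acid in ethanol 2 h at 37 °C, centrifuged, supernatant fluorescence read with 540 nm filter.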

[2] = Induction of cell cycle arrest in mouse W1308 cells assessed as accumulation at G1 phase at 200 nM after 72 hrs by propidium iodide staining based flow cytometry (reference value: 43 +/ 2%); type: functional
ASPC1 [3] = experiment: Induction of cell cycle arrest in human AsPC1 cells assessed as accumulation at G1 phase at 200 nM after 72 hrs by propidium iodide staining based flow cytometry (reference value: 65 +/ 3%); type: functional
ASPC1 [4] = experiment: Induction of apoptosis in human AsPC1 cells assessed as apoptotic body formation at 200 nM after 72 hrs by Hoechst 33342 and mitotracker red staining based confocal microscopy; type: functional, cell-based
Method in brief: (§2)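 AsPC-1 cells grown overnight on coverslips, then cultured 72 h with compound at various concentrations in complete medium. Hoechst 33342 and MitoTracker Red added for 1 h; cells fixed in 1% paraformaldehyde, mounted in Mowiol, and examined by confocal microscopy for nuclear and mitochondrial morphology.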

ASPC1 [5] = experiment: Induction of apoptosis in human AsPC1 cells assessed as mitochondria depolarization at 200 nM after 72 hrs by Hoechst 33342 and mitotracker red staining based confocal microscopy; type: functional, cell-based; method in brief: as §2
[6] = Induction of apoptosis in mouse W1308 cells assessed as apoptotic cells level at 200 nM after 48 hrs by 3,3'-dihexyloxacarbocyanine iodide and propidium iodide staining based flow cytometry (reference value: 11%); type: functional
[7] = Induction of apoptosis in mouse W1308 cells 200 nM after 72 hrs by propidium iodide staining based flow cytometry (reference value: 0.3 +/ 0.1); type: functional
ASPC1 [8] = experiment: Induction of apoptosis in human AsPC1 cells at 200 nM after 72 hrs by propidium iodide staining based flow cytometry (reference value: 2.2 +/ 0.1%); type: functional
Jurkat [9] = experiment: Induction of cell cycle arrest in human Jurkat cells assessed as G1/G2 phas e-ratio at 200 nM after 72 hrs by propidium iodide staining based flow cytometry (reference value: 2.7); type: functional
ASPC1 [10] = experiment: Growth inhibition of human AsPC1 cells at 100 uM after 72 hrs by MTT assay; type: functional; details: ASPC1, 72 h, read-out: GI
[11] = (§3) Toxicity in iv dosed C57BL/6 mouse measured after 24 to 48 hrs; type: organism-based; details: C57BL/6, mouse, in vivo
Method in brief: (§4)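 Acute toxicity: single doses given i.p. or i.v. to 6–8 wk C57BL/6 mice to determine LD100 and LD50; lethality observed 24–48 h after injection.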

Mus musculus [12] = experiment: as §3; type: organism-based; details: mouse, in vivo; method in brief: as §4
Mus musculus [13] = experiment: Toxicity in mouse MMTV-Wnt-1 cells implanted C57BL/6 mouse assessed as induction of weight loss at 0.4 mg/kg, iv once weekly for four weeks; type: organism-based; set-up: dose 0.4 mg/kg, route intravenous; details: in vivo
Method in brief: (§5)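 C57BL/6 mice, 6–8 wk, inoculated subcutaneously with Wnt-1 tumor cells in 50 µl PBS into left inguinal fat pad under anesthesia. Treatment started at day 27 in mice with palpable tumors (n=7 per group). Compound in 200 µl saline given i.v. into orbital sinus at days 27, 34, 41, 48; controls received saline. Tumors measured by caliper twice weekly, volume (W²×L)/2. Study ended day 51.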

Jurkat [14] = experiment: Induction of apoptosis in human Jurkat cells at 200 nM after 72 hrs by propidium iodide staining based flow cytometry (reference value: 0.9 +/ 0.2%); type: functional
[15] = Inhibition of lamb brain tubulin polymerization assessed as reduction in microtubule assembly by spectrophotometry; set-up: species or system Ovis aries
Method in brief: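 Tubulin purified from lamb brain by ammonium sulfate fractionation and ion-exchange chromatography. Assembly in 20 mM sodium phosphate, 1 mM EGTA, 10 mM MgCl2, 3.4 M glycerol, 1 mM GTP, pH 6.5, started by warming to 37 °C; turbidity followed at 350 nm over time. Inhibition plotted against ligand:tubulin molar ratio.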

HEK293 [16] = experiment: Induction of cell cycle arrest in HEK293 cells assessed as accumulation at G1 phase at 200 nM after 72 hrs by propidium iodide staining based flow cytometry (reference value: 76 +/ 5%); type: functional, Homo sapiens
Jurkat [17] = experiment: Cytotoxicity against human Jurkat cells after 72 hrs by MTT assay; type: functional, cell-based
Method in brief: (§6)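 Cells seeded at 3x10^5 cells/mL 24 h before assay (HEK293, AsPC-1 in DMEM; Jurkat, W1308 in RPMI-1640; 10% FCS, 2-ME). Tenfold dilutions from […] to 1 nM added; untreated cells as controls. 72 h incubation, MTT 250 µg/ml added for last 6 h, formazan dissolved in DMSO, OD read. IC50 from titration curves; inhibition index = 1 − OD(treated)/OD(control).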

ASPC1 [18] = experiment: Induction of apoptosis in human AsPC1 cells assessed as double nucleated cells level at 200 nM after 72 hrs by Hoechst 33342 and mitotracker red staining based confocal microscopy; type: functional, cell-based; method in brief: as §2
Mus musculus [19] = experiment: Toxicity in mouse MMTV-Wnt-1 cells implanted C57BL/6 mouse assessed as induction of neurological symptoms at 0.4 mg/kg, iv once weekly for four weeks; type: organism-based; set-up: dose 0.4 mg/kg, route intravenous; details: in vivo; method in brief: as §5
[20] = Cytotoxicity against mouse W1308 cells after 72 hrs by MTT assay; type: functional, cell-based; details: W1308, 72 h; method in brief: as §6
Mus musculus [21] = experiment: Toxicity in mouse MMTV-Wnt-1 cells implanted C57BL/6 mouse assessed as induction of behavior changes at 0.4 mg/kg, iv once weekly for four weeks; type: organism-based; set-up: dose 0.4 mg/kg, route intravenous; details: in vivo; method in brief: as §5
[22] = Induction of apoptosis in mouse W1308 cells assessed as pre-apoptotic cells level at 200 nM after 48 hrs by 3,3'-dihexyloxacarbocyanine iodide and propidium iodide staining based flow cytometry (reference value: 17%); type: functional
Mus musculus [23] = experiment: Toxicity in C57BL/6 mouse assessed as interphase microtubule de-stabilizing activity by measuring influx of rhodamine in to spleen at 1 mg/kg, iv co-administered with rhodamine B by fluorimetry; type: organism-based; set-up: dose 1 mg/kg, route intravenous; details: in vivo; method in brief: as §1
Jurkat [24] = experiment: Growth inhibition of human Jurkat cells at 100 uM after 72 hrs by MTT assay; type: functional; details: read-out: GI
ASPC1 [25] = experiment: Induction of cell cycle arrest in human AsPC1 cells assessed as G1/G2 phase ratio at 200 nM after 72 hrs by propidium iodide staining based flow cytometry (reference value: 1.9); type: functional
HEK293 [26] = experiment: Induction of cell cycle arrest in HEK293 cells assessed as G1/G2 phase ratio at 200 nM after 72 hrs by propidium iodide staining based flow cytometry (reference value: 3.6); type: functional, Homo sapiens
HEK293 [27] = experiment: Induction of apoptosis in HEK293 cells at 200 nM after 72 hrs by propidium iodide staining based flow cytometry (reference value: 3 +/- 1%); type: functional, Homo sapiens
[28] = Reduction in blood-brain barrier permeability in […]; type: ADME, tissue-based, C57BL/6, Endothelial cell; set-up: scale not given: the % may be the effect or the level left; details: mouse; method in brief: as §1
HEK293 [29] = experiment: Growth inhibition of HEK293 cells at 100 uM after 72 hrs by MTT assay; type: functional; details: Homo sapiens, HEK293, 72 h; read-out: GI
ASPC1 [30] = experiment: Cytotoxicity against human AsPC1 cells after 72 hrs by MTT assay; type: functional, cell-based; details: ASPC1, 72 h; method in brief: as §6

Question: Which Activity (Mus musculus [1]) does the source give for `COc1cc2c(c(OC)c1OC)-c1cc3cc(CO)oc3cc1[C@@H](NC(C)=O)CC2` here?
Answer: Toxic

Question: What about the Activity [2] of the same compound?
Answer: 18%

Question: And the Activity (ASPC1 [3])?
Answer: 27%

Question: What about the Activity (ASPC1 [4]) of the same compound?
Answer: Active

Question: And the Activity (ASPC1 [5])?
Answer: Active

Question: What about the Activity [6] of the same compound?
Answer: 11%

Question: And the Activity [7]?
Answer: 2.3%

Question: What about the Activity (ASPC1 [8]) of the same compound?
Answer: 1.2%

Question: And the Ratio (Jurkat [9])?
Answer: 0.6

Question: What about the inhibition of growth at 100 µM (ASPC1 [10]) of the same compound?
Answer: 60%

Question: What about the LD50 [11] of the same compound?
Answer: 0.8 mg/kg

Question: What about the LD100 (Mus musculus [12]) of the same compound?
Answer: 2 mg/kg

Question: And the Activity (Mus musculus [13])?
Answer: Non-toxic

Question: What about the Activity (Jurkat [14]) of the same compound?
Answer: 2.2%

Question: And the IC50 [15]?
Answer: 0.08 molar ratio

Question: And the Activity (HEK293 [16])?
Answer: 22%

Question: What about the IC50 (Jurkat [17]) of the same compound?
Answer: < 20 nM

Question: What about the Activity (ASPC1 [18]) of the same compound?
Answer: Active

Question: And the Activity (Mus musculus [19])?
Answer: Non-toxic

Question: What about the IC50 [20] of the same compound?
Answer: < 20 nM

Question: What about the Activity (Mus musculus [21]) of the same compound?
Answer: Non-toxic

Question: What about the Activity [22] of the same compound?
Answer: 14%

Question: What about the Activity (Mus musculus [23]) of the same compound?
Answer: Toxic

Question: And the inhibition of growth at 100 µM (Jurkat [24])?
Answer: 60%

Question: What about the Ratio (ASPC1 [25]) of the same compound?
Answer: 0.7

Question: And the Ratio (HEK293 [26])?
Answer: 0.3

Question: And the Activity (HEK293 [27])?
Answer: 6%

Question: What about the Activity [28] of the same compound?
Answer: 40%

Question: What about the inhibition of growth at 100 µM (HEK293 [29]) of the same compound?
Answer: 60%

Question: What about the IC50 (ASPC1 [30]) of the same compound?
Answer: < 50 nM
